Common to all, as to assay type: functional
The subject of assay [1] is Fusarium graminearum. In words: Fungicidal activity against Fusarium graminearum assessed as inhibition of mycelium growth at 50 ug/mL by mycelium growth rate method. Put shortly:
(§1)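 Mycelium growth rate method: colony diameters measured once mycelia had grown completely, and the relative inhibition rate (%) calculated from the diameters by formula. Phenazine-1-carboxylic acid ran as control. Values are the average of three replicate results.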

The subject of assay [2] is Mycosphaerella arachidis. In words: Fungicidal activity against Mycosphaerella arachidis assessed as inhibition of mycelium growth at 50 ug/mL by mycelium growth rate method. Summed up: as §1
The subject of assay [3] is Botryosphaeria berengeriana. In words: Fungicidal activity against Botryosphaeria berengeriana assessed as inhibition of mycelium growth at 50 ug/mL by mycelium growth rate method. Put shortly:
as §1

Assay [4] has as its system Fusarium oxysporum. In words: Fungicidal activity against Fusarium oxysporum assessed as inhibition of mycelium growth at 50 ug/mL by mycelium growth rate method. Summed up:
as §1

Assay [5] deals with Alternaria solani. In words: Fungicidal activity against Alternaria solani assessed as inhibition of mycelium growth at 50 ug/mL by mycelium growth rate method. Summed up:
as §1

Molecules are shown by their SMILES.

For orientation: inhibition means the share of the control response that was lost under treatment. With `CCOC(=O)c1cccc2nc3cc(N)c(OCC)cc3nc12`, the inhibition at 50 µg/mL was found to be 14.5% in assay [1]; 11.5% in assay [2]; 26.9% in assay [3]; 6.9% in assay [4]; 17.6% in assay [5].

Consider `CCCCOC(=O)c1cccc2nc3cc(N)c(OCCCC)cc3nc12`, for which the inhibition at 50 µg/mL in assay [1] came out at 23.6%; in assay [2], 13%; in assay [3], 25.5%; in assay [4], 0%; in assay [5], 13.3%.

`COC(=O)c1cccc2nc3c(S(=O)(=O)c4ccccc4[N+](=O)[O-])cccc3nc12`: the inhibition at 50 µg/mL turned out to be 43.2% in assay [1]; 0% in assay [2]; 28.6% in assay [3]; 0% in assay [4]; 3.4% in assay [5].

On to `CCOC(=O)c1cccc2nc3cc(N)ccc3nc12`, for which the inhibition at 50 µg/mL stood at 11.3% in assay [1]; 7.7% in assay [2]; 44.2% in assay [3]; 31% in assay [4]; 29.4% in assay [5].

With `COC(=O)c1cccc2nc3cc(C(=O)CCc4ccccc4)ccc3nc12`, the inhibition at 50 µg/mL in assay [1] is 2.4%; in assay [2], 2.6%; in assay [3], 0%; in assay [4], 11.1%; in assay [5], 19.1%.

For `COC(=O)c1cccc2nc3c(C(=O)c4ccc(Cl)cc4Cl)cccc3nc12`, the inhibition at 50 µg/mL in assay [1] worked out at 27.3%; in assay [2], 0%; in assay [3], 10.7%; in assay [4], 7.1%; in assay [5], 3.4%.

On to `Nc1cccc2nc3c(C(=O)O)cccc3nc12`, for which the inhibition at 50 µg/mL in assay [1] was 12.9%; in assay [2] it was 7.7%; in assay [3], 19.2%; in assay [4], 13.8%; in assay [5] it was 0%.

`Nc1ccc2nc3cccc(C(=O)O)c3nc2c1`: the inhibition at 50 µg/mL turned out to be 33.9% in assay [1]; 11.5% in assay [2]; 9.6% in assay [3]; 6.9% in assay [4]; 5.9% in assay [5].

As for `COC(=O)c1cccc2nc3cc(N)ccc3nc12`, the inhibition at 50 µg/mL in assay [1] stood at 15.1%; in assay [2], 0%; in assay [3], 25%; in assay [4], 10.8%; in assay [5], 33.3%.

As for `CCCCOC(=O)c1cccc2nc3cc(OCCCC)c(N)cc3nc12`, the inhibition at 50 µg/mL was 42.4% in assay [1]; 16.7% in assay [2]; 34.3% in assay [3]; 20% in assay [4]; 17.4% in assay [5].

In the case of `COC(=O)c1cccc2nc3cc(S(=O)(=O)c4ccc(C)cc4)ccc3nc12`, the inhibition at 50 µg/mL in assay [1] amounted to 17.5%; in assay [2], 22.2%; in assay [3] it was 8%; in assay [4], 13.5%; in assay [5] it was 33.3%.

As to `CCCOC(=O)c1cccc2nc3cc(N)c(OCCC)cc3nc12`, the inhibition at 50 µg/mL in assay [1] turned out to be 20%; in assay [2], 21.7%; in assay [3], 26.5%; in assay [4], 0%; in assay [5], 20%.

As for `COC(=O)c1cccc2nc3ccc(N)cc3nc12`, the inhibition at 50 µg/mL in assay [1] is 18.2%; in assay [2] it was 4%; in assay [3] it was 37.1%; in assay [4] it was 23.3%; in assay [5], 10%.

As to `COC(=O)c1cccc2nc3cc(C(C)=O)ccc3nc12`, the inhibition at 50 µg/mL in assay [1] amounted to 12.7%; in assay [2] it was 0%; in assay [3] it was 3.9%; in assay [4], 0%; in assay [5], 3.3%.

In the case of `CCCCOC(=O)c1cccc2nc3c(NC(=O)CCCCl)c([N+](=O)[O-])ccc3nc12`, the inhibition at 50 µg/mL in assay [1] was found to be 51.5%; in assay [2], 11.1%; in assay [3], 37.1%; in assay [4], 16%; in assay [5], 17.4%.

Regarding `CCOC(=O)c1cccc2nc3ccc(N)cc3nc12`, the inhibition at 50 µg/mL in assay [1] came to 20%; in assay [2], 12%; in assay [3], 51.4%; in assay [4], 16.7%; in assay [5] it was 20%.

On to `CCCCOC(=O)c1cccc2nc3cc(N)ccc3nc12`, for which the inhibition at 50 µg/mL in assay [1] worked out at 7.3%; in assay [2], 17.4%; in assay [3], 29.6%; in assay [4] it was 13.3%; in assay [5], 43.3%.

As for `CCCCOC(=O)c1cccc2nc3c([N+](=O)[O-])c(N)ccc3nc12`, the inhibition at 50 µg/mL in assay [1] came out at 25%; in assay [2], 12.5%; in assay [3] it was 16.1%; in assay [4], 17.9%; in assay [5], 17.2%.

Take `CCCCOC(=O)c1cccc2nc3c(C(=O)CCCCl)cccc3nc12`: the inhibition at 50 µg/mL amounted to 0% in assay [1]; 8.3% in assay [2]; 0% in assay [3]; 10.7% in assay [4]; 6.1% in assay [5].

For the compound `COC(=O)c1cccc2nc3cc(C(=O)c4ccc(Cl)cc4Cl)ccc3nc12`, the inhibition at 50 µg/mL in assay [1] is 0%; in assay [2], 0%; in assay [3] it was 0%; in assay [4] it was 7.1%; in assay [5] it was 3%.

As to `COC(=O)c1cccc2nc3cc(C(=O)COC(C)=O)ccc3nc12`, the inhibition at 50 µg/mL in assay [1] came out at 4.8%; in assay [2] it was 4%; in assay [3] it was 1.8%; in assay [4] it was 5.3%; in assay [5], 6.5%.

`COC(=O)c1cccc2nc3cc(C(=O)CCCCl)ccc3nc12`: the inhibition at 50 µg/mL in assay [1] worked out at 36.8%; in assay [2], 7.7%; in assay [3], 0%; in assay [4], 0%; in assay [5] it was 37.7%.

In the case of `CCCOC(=O)c1cccc2nc3ccc(N)cc3nc12`, the inhibition at 50 µg/mL in assay [1] was 27.3%; in assay [2], 20%; in assay [3], 48.6%; in assay [4] it was 33.3%; in assay [5], 20.2%.

As to `Nc1ccc2nc3c(C(=O)O)cccc3nc2c1`, the inhibition at 50 µg/mL in assay [1] was 1.6%; in assay [2] it was 11.1%; in assay [3] it was 4.9%; in assay [4], 2.7%; in assay [5], 5.1%.

For `CCCCOC(=O)c1cccc2nc3c(N)cccc3nc12`, the inhibition at 50 µg/mL in assay [1] was determined as 2.7%; in assay [2], 8.3%; in assay [3], 15.6%; in assay [4], 21.4%; in assay [5], 24.2%.

Turning to `COC(=O)c1cccc2nc3c(C(=O)CCc4ccccc4)cccc3nc12`, the inhibition at 50 µg/mL in assay [1] amounted to 30.3%; in assay [2], 0%; in assay [3] it was 31.4%; in assay [4], 28%; in assay [5], 4.3%.

Take `CCCOC(=O)c1cccc2nc3cc(N)ccc3nc12`: the inhibition at 50 µg/mL came to 25.5% in assay [1]; 26.1% in assay [2]; 19.6% in assay [3]; 10% in assay [4]; 16.7% in assay [5].

Regarding `COC(=O)c1cccc2nc3cc(S(=O)(=O)c4ccc([N+](=O)[O-])cc4)ccc3nc12`, the inhibition at 50 µg/mL in assay [1] was 0%; in assay [2], 8%; in assay [3], 18.2%; in assay [4], 15.8%; in assay [5], 6.5%.

Take `CCCCOC(=O)c1cccc2nc3ccc(N)cc3nc12`: the inhibition at 50 µg/mL in assay [1] is 23.6%; in assay [2], 24%; in assay [3] it was 34.3%; in assay [4], 26.7%; in assay [5] it was 23.3%.

Turning to `COC(=O)c1cccc2nc3c(N)c([N+](=O)[O-])cc([N+](=O)[O-])c3nc12`, the inhibition at 50 µg/mL was 57.6% in assay [1]; 22.2% in assay [2]; 50% in assay [3]; 32% in assay [4]; 21.7% in assay [5].

On to `COC(=O)c1cccc2nc3c(C(=O)CCCCl)cccc3nc12`, for which the inhibition at 50 µg/mL in assay [1] was found to be 25%; in assay [2] it was 0%; in assay [3], 41.1%; in assay [4] it was 0%; in assay [5], 13.8%.

Regarding `COC(=O)c1cccc2nc3c(S(=O)(=O)c4ccc([N+](=O)[O-])cc4)cccc3nc12`, the inhibition at 50 µg/mL in assay [1] was 31.8%; in assay [2] it was 25%; in assay [3] it was 17.9%; in assay [4] it was 17.9%; in assay [5], 13.8%.

Turning to `COC(=O)c1cccc2nc3cc(C(=O)C(Cl)(Cl)Cl)ccc3nc12`, the inhibition at 50 µg/mL in assay [1] was 4.8%; in assay [2], 12%; in assay [3], 21.8%; in assay [4], 5.3%; in assay [5], 0%.

Turning to `COC(=O)c1cccc2nc3c(NC(=O)CCCCl)c([N+](=O)[O-])ccc3nc12`, the inhibition at 50 µg/mL in assay [1] is 40.4%; in assay [2], 35%; in assay [3], 34.4%; in assay [4], 16.3%; in assay [5], 20.5%.

For the origin of these results see ChEMBL document CHEMBL3045119, “Synthesis and fungicidal activity of novel aminophenazine-1-carboxylate derivatives” (J Agric Food Chem, 2010).
